Measurements: ChEMBL document CHEMBL4043093, “2-Oxo-3, 4-dihydropyrimido[4, 5-d]pyrimidinyl derivatives as new irreversible pan fibroblast growth factor receptor (FGFR) inhibitors” (Eur J Med Chem, 2017)

Assays:
[1] = target: Casein kinase I isoform delta (Homo sapiens) (UniProt P48730); assay: Inhibition of wild-type human full length CSNK1D (M1 to K409 residues) expressed in Escherichia coli BL21 assessed as residual activity at 1000 nM after 30 mins by Kinomescan method relative to control
Summary of the method: (§1)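 Single-point screen at a fixed 1 µM, run within a 456-kinase DiscoveRx KINOMEscan panel. Each kinase's read-out is Percent Control, i.e. signal relative to a control without compound. Hits were scored by a Percent Control < 35 cut-off, and an S(35) selectivity score was calculated across the non-mutant kinases.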

[2] = target: 5'-AMP-activated protein kinase catalytic subunit alpha-1 (Homo sapiens) (UniProt Q13131); assay: Inhibition of wild-type human partial length AMPK alpha1 (M1 to E306 residues) expressed in Escherichia coli BL21 assessed as residual activity at 1000 nM after 30 mins by Kinomescan method relative to control
[3] = target: Serine/threonine-protein kinase Sgk2 (Homo sapiens) (UniProt Q9HBY8); assay: Inhibition of wild-type human partial length SGK2 (L54 to C427 residues) expressed in HEK293 cells assessed as residual activity at 1000 nM after 30 mins by Kinomescan method relative to control; type: cell-based
[4] = system: Phosphatidylinositol 4,5-bisphosphate 3-kinase catalytic subunit alpha isoform (Homo sapiens), P42336 [M1043I]; assay: Inhibition of human partial length PIK3CA M1043I mutant (R108 to N1068 residues) expressed in HEK293 cells assessed as residual activity at 1000 nM after 30 mins by Kinomescan method relative to control; type: cell-based; summary of the method: as §1
[5] = target: VEGFR2 (vascular endothelial growth factor receptor 2) (Homo sapiens, UniProt P35968); assay: Inhibition of wild-type human partial length VEGFR2 (R787 to P1253 residues) expressed in HEK293 cells assessed as residual activity at 1000 nM after 30 mins by Kinomescan method relative to control; type: cell-based; settings: read-out: Activity
[6] = target: Cyclin-dependent kinase-like 3 (Homo sapiens) (UniProt Q8IVW4); assay: Inhibition of wild-type human partial length CDKL3 (M1 to D327 residues) expressed in Escherichia coli BL21 assessed as residual activity at 1000 nM after 30 mins by Kinomescan method relative to control
[7] = target: 1-phosphatidylinositol 3-phosphate 5-kinase (Homo sapiens) (UniProt Q9Y2I7); assay: Inhibition of wild-type human partial length PIKFYVE (F1512 to C2098 residues) expressed in HEK293 cells assessed as residual activity at 1000 nM after 30 mins by Kinomescan method relative to control; type: cell-based
[8] = target: Myosin light chain kinase, smooth muscle (Homo sapiens) (UniProt Q15746); assay: Inhibition of wild-type human full length MYLK (M854 to E1845 residues) expressed in HEK293 cells assessed as residual activity at 1000 nM after 30 mins by Kinomescan method relative to control; type: cell-based
Summary of the method: (§2)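 Single-concentration screen at 1 µM across a 456-kinase KINOMEscan panel. The read-out is Percent Control for each kinase.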

[9] = target: Serine/threonine-protein kinase Nek7 (Homo sapiens) (UniProt Q8TDX7); assay: Inhibition of wild-type human full length NEK7 (M1 to S302 residues) expressed in Escherichia coli BL21 assessed as residual activity at 1000 nM after 30 mins by Kinomescan method relative to control; summary of the method: as §2
[10] = target: Tyrosine-protein kinase Fgr (Homo sapiens) (UniProt P09769); assay: Inhibition of wild-type human partial length FGR (L233 to T529 residues) expressed in Escherichia coli BL21 assessed as residual activity at 1000 nM after 30 mins by Kinomescan method relative to control
[11] = target: Non-receptor tyrosine-protein kinase TYK2 (Homo sapiens) (UniProt P29597); assay: Inhibition of wild-type human partial length TYK2 JH2 pseudokinase domain (G556 to D888 residues) expressed in HEK293 cells assessed as residual activity at 1000 nM after 30 mins by Kinomescan method relative to control; type: cell-based
[12] = target: Mitogen-activated protein kinase 14 (Homo sapiens) (UniProt Q16539); assay: Inhibition of wild-type human full length p38-alpha (M1 to S360 residues) expressed in Escherichia coli BL21 assessed as residual activity at 1000 nM after 30 mins by Kinomescan method relative to control
[13] = target: Serine/threonine-protein kinase 10 (Homo sapiens) (UniProt O94804); assay: Inhibition of wild-type human partial length LOK (E16 to V314 residues) expressed in Escherichia coli BL21 assessed as residual activity at 1000 nM after 30 mins by Kinomescan method relative to control
[14] = target: Beta-adrenergic receptor kinase 1 (Homo sapiens) (UniProt P25098); assay: Inhibition of wild-type human full length GRK2 (M1 to L689 residues) expressed in HEK293 cells assessed as residual activity at 1000 nM after 30 mins by Kinomescan method relative to control; type: cell-based; summary of the method: as §2
[15] = target: Tyrosine-protein kinase Yes (Homo sapiens) (UniProt P07947); assay: Inhibition of wild-type human partial length YES (T257 to L543 residues) expressed in Escherichia coli BL21 assessed as residual activity at 1000 nM after 30 mins by Kinomescan method relative to control
[16] = target: LIM domain kinase 1 (Homo sapiens) (UniProt P53667); assay: Inhibition of wild-type human full length LIMK1 (M1 to D647 residues) expressed in Escherichia coli BL21 assessed as residual activity at 1000 nM after 30 mins by Kinomescan method relative to control; summary of the method: as §2
[17] = target: Ephrin type-A receptor 5 (Homo sapiens) (UniProt P54756); assay: Inhibition of wild-type human partial length EPHA5 (T627 to V930 residues) expressed in Escherichia coli BL21 assessed as residual activity at 1000 nM after 30 mins by Kinomescan method relative to control
[18] = target: Mitogen-activated protein kinase 12 (Homo sapiens) (UniProt P53778); assay: Inhibition of wild-type human full length p38-gamma (M1 to L367 residues) expressed in HEK293 cells assessed as residual activity at 1000 nM after 30 mins by Kinomescan method relative to control; type: cell-based
[19] = organism: Homo sapiens; assay: Inhibition of human partial length FLT3 ITD/D835V double mutant expressed in Escherichia coli BL21 assessed as residual activity at 1000 nM after 30 mins by Kinomescan method relative to control
Summary of the method: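 KINOMEscan binding panel of 456 kinases, with the test compound at a single concentration of 1 µM. Read-out is Percent Control.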

[20] = target: MAP/microtubule affinity-regulating kinase 3 (Homo sapiens) (UniProt P27448); assay: Inhibition of wild-type human full length MARK3 (M1 to L729 residues) expressed in Escherichia coli BL21 assessed as residual activity at 1000 nM after 30 mins by Kinomescan method relative to control; summary of the method: as §2
[21] = target: Serine/threonine-protein kinase PLK2 (Homo sapiens) (UniProt Q9NYY3); assay: Inhibition of wild-type human partial length PLK2 (H58 to F354 residues) expressed in HEK293 cells assessed as residual activity at 1000 nM after 30 mins by Kinomescan method relative to control; type: cell-based

Chain of Cyclin-dependent kinase-like 3 (Homo sapiens) (Q8IVW4 whole entry, looked up, the tested form may be a part): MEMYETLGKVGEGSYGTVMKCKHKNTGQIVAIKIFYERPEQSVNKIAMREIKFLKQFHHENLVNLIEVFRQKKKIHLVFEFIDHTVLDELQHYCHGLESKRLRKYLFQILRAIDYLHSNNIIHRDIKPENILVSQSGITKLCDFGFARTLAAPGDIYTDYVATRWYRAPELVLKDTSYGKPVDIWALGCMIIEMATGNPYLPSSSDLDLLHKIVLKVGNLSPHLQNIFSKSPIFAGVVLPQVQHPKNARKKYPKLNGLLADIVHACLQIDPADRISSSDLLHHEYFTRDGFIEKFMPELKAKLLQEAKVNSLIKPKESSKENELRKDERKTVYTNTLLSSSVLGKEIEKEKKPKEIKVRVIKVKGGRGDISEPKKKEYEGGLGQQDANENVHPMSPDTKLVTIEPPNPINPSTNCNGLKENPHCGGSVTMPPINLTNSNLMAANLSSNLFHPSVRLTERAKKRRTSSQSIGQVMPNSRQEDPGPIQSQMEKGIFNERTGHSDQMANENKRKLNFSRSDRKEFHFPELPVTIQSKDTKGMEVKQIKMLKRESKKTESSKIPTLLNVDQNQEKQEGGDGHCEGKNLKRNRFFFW
Chain of Serine/threonine-protein kinase Sgk2 (Homo sapiens) (Q9HBY8 whole entry, the tested form may be a part, canonical isoform): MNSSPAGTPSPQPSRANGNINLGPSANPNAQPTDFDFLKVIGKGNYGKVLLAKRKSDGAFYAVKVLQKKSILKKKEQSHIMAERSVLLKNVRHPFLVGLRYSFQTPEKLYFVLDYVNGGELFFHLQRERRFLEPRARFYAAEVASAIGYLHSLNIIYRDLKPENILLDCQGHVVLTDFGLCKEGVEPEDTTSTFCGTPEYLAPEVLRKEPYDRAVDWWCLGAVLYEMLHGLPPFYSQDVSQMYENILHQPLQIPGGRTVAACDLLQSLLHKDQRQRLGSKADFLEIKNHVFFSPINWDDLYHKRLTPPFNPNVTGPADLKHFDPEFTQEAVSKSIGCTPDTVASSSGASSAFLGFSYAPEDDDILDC
Chain of Ephrin type-A receptor 5 (Homo sapiens) (P54756 whole entry, the tested form may be a part): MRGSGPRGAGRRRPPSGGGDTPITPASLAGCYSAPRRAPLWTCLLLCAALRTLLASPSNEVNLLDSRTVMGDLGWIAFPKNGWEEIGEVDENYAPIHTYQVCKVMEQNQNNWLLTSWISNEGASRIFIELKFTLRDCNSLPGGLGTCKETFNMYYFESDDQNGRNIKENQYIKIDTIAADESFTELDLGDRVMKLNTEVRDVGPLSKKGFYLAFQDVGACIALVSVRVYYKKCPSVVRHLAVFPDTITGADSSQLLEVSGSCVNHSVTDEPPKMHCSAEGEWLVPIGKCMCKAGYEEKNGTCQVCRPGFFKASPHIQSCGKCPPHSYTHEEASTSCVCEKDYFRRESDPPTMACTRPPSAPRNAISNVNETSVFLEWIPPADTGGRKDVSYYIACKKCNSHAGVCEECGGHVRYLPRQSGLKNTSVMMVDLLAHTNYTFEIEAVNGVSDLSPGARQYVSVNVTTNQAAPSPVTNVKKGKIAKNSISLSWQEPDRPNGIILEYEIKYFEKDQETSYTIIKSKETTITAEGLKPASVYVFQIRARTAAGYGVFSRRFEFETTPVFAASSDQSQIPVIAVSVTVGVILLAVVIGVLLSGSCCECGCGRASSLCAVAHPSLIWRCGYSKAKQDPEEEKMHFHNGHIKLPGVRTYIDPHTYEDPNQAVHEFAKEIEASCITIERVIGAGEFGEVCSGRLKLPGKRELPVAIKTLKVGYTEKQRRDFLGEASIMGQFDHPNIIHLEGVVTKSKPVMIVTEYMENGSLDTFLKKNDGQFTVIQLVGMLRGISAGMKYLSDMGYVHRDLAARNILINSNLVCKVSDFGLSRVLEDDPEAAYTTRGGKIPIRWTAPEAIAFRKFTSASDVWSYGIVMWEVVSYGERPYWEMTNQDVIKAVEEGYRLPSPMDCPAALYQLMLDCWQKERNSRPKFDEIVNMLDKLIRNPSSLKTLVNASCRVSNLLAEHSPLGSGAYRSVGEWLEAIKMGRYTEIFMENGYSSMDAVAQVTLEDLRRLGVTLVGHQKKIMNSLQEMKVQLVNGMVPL
Chain of Serine/threonine-protein kinase 10 (Homo sapiens) (O94804 whole entry, looked up, the tested form may be a part): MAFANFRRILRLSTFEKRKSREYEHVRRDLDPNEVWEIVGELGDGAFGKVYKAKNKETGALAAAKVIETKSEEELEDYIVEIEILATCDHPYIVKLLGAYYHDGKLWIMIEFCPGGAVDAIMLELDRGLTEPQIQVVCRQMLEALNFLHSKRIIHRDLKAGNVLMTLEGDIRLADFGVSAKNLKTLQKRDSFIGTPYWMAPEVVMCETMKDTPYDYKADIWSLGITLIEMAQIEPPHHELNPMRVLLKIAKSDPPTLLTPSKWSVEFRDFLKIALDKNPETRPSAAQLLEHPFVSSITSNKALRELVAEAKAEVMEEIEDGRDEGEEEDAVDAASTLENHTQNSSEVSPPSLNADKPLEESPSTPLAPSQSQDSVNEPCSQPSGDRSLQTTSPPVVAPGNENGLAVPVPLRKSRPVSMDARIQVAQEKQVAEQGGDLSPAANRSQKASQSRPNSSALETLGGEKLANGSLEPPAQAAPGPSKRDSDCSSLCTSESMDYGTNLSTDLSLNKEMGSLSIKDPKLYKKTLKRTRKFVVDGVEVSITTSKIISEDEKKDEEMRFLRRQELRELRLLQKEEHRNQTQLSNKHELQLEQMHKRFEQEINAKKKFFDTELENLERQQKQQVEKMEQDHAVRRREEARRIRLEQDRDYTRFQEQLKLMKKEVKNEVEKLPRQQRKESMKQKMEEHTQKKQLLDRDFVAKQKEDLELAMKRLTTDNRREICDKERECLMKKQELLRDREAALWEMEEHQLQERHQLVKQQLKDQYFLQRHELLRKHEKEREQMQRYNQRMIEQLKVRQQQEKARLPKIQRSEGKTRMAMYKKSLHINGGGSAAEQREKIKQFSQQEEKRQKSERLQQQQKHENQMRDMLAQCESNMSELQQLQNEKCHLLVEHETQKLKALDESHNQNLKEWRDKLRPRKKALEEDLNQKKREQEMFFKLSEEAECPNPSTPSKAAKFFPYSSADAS
Chain of Tyrosine-protein kinase Fgr (Homo sapiens) (P09769 2-529 limits assumed): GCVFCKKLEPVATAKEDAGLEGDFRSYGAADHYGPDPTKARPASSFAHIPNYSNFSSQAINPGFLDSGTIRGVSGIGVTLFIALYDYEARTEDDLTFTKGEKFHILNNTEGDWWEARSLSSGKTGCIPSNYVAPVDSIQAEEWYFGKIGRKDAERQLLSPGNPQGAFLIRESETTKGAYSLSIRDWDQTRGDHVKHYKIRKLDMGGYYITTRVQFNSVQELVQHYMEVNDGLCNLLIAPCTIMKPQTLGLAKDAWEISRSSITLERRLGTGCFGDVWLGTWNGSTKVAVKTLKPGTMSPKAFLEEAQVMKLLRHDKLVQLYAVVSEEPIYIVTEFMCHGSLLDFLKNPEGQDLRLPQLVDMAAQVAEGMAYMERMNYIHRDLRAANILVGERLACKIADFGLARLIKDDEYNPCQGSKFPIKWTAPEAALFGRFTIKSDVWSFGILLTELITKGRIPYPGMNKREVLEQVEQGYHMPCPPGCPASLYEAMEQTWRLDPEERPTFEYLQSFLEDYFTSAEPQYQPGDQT
Chain of Non-receptor tyrosine-protein kinase TYK2 (Homo sapiens) (P29597 whole entry, the tested form may be a part): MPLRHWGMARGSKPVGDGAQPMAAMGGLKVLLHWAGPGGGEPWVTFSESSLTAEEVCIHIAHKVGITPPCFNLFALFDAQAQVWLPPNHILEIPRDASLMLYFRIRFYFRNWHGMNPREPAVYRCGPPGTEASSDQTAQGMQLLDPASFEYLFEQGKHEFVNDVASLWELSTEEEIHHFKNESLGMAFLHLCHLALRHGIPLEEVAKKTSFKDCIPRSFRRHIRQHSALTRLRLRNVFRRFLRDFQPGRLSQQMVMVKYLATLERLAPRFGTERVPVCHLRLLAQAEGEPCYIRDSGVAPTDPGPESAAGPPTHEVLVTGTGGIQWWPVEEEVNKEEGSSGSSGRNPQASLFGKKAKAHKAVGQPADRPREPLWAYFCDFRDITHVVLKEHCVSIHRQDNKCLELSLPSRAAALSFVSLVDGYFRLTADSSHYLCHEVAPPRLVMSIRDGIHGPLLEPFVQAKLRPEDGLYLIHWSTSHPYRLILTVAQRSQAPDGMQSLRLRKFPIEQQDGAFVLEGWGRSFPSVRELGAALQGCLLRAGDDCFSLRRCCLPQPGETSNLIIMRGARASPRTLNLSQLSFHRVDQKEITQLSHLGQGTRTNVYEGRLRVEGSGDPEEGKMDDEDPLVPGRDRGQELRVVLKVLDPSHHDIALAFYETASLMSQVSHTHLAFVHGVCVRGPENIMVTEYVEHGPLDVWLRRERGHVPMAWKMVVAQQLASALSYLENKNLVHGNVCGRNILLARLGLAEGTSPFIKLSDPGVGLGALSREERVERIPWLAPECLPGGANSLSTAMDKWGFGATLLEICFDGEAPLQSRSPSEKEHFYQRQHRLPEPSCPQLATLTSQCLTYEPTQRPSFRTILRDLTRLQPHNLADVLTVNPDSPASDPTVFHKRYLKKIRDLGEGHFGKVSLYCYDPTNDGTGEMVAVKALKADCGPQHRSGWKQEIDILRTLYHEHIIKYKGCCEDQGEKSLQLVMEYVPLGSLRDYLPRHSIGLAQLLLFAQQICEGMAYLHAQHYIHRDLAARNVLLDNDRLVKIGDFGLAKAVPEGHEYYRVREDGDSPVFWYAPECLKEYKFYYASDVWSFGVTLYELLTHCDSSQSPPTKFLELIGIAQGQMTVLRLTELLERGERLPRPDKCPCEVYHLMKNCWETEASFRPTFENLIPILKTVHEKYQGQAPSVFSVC
Chain of Serine/threonine-protein kinase Nek7 (Homo sapiens) (Q8TDX7 whole entry, looked up, the tested form may be a part): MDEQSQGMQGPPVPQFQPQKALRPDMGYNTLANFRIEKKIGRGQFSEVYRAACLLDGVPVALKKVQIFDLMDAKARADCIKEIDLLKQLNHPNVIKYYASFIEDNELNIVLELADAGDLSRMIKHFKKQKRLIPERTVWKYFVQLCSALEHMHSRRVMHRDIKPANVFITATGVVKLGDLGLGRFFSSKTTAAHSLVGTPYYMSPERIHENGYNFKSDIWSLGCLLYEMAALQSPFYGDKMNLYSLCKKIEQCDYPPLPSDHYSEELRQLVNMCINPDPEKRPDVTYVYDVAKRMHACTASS

## COc1cc(OC)c(Cl)c(N2Cc3cnc(Nc4ccc(F)cc4)nc3N(C3CCN(C(=O)/C=C/CN(C)C)CC3)C2=O)c1Cl
[1]
  Activity: 96%
[2]
  Activity: 96%
[3]
  Activity: 100%
[4]
  Activity: 95%
[5]
  activity at 0.5 h, 1 µM: 7.3%
[6]
  Activity: 89%
[7]
  Activity: 95%
[8]
  Activity: 100%
[9]
  Activity: 100%
[10]
  Activity: 19%
[11]
  Activity: 95%
[12]
  Activity: 98%
[13]
  Activity: 34%
[14]
  Activity: 87%
[15]
  Activity: 34%
[16]
  Activity: 100%
[17]
  Activity: 100%
[18]
  Activity: 89%
[19]
  Activity: 98%
[20]
  Activity: 99%
[21]
  Activity: 100%
